A3A deaminase: APOBEC3A ssDNA deaminase inhibitors, primary screen, selectivity assay for APOBEC3G inhibitor project, biochemical, FAM/TAMRA oligo cleavage fluorescence | recombinant A3A, FAM/TAMRA ssDNA deamination fluorescence | inhibition, % at 20 µM | DNA dC->dU-editing enzyme APOBEC-3A (Homo sapiens), P31941 | 330,000 compounds, 0.41% hits | AID 493011, 2011;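 active means at least 40% inhibition at 20 µM here, with at most 30% in a related deaminase screen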
Target sequence (P31941 whole entry, looked up): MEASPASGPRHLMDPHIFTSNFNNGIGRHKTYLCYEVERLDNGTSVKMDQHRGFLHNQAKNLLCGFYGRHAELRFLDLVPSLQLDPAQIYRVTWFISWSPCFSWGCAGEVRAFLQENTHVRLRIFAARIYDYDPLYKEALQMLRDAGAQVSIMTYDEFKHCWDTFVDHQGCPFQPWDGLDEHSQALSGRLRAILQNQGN
CAL PDZ FP-1: untagged CAL PDZ binding inhibitors, primary screen, biochemical, fluorescence polarization, HTS | Golgi-associated PDZ and coiled-coil motif-containing protein (Homo sapiens), Q9HD26 | purified CAL PDZ, TMR-peptide fluorescence polarization, 1 h | inhibition, % at 24.9 µM | 300,000 compounds, 0.92% hits;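 active means mean inhibition of at least 30% with at least half of replicates also reaching 30%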
APOBEC3G inh: APOBEC3G DNA deaminase inhibitors, primary screen, biochemical, fluorescence, single-stranded DNA substrate, uHTS | DNA dC->dU-editing enzyme APOBEC-3G (Homo sapiens), Q9HC16 | recombinant A3G, ssDNA deamination FAM/TAMRA fluorescence | inhibition, % at 20 µM | 330,000 compounds, 0.28% hits | AID 493012, 2011;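 active means inhibition of at least 40% at 20 µM, with no more than 30% in the related APOBEC3A deaminase screen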
Target sequence (Q9HC16 whole entry, looked up): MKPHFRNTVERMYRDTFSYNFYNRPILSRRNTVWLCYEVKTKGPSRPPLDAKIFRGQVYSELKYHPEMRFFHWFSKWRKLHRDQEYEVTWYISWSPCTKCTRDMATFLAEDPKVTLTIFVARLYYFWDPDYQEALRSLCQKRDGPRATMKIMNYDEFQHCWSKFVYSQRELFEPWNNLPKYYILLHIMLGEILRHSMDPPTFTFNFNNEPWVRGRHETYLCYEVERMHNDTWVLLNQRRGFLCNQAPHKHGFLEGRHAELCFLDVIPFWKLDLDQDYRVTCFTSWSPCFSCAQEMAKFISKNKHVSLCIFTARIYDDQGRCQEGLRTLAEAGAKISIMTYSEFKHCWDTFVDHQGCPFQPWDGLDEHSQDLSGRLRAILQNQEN
CAL PDZ FP-2: CAL PDZ peptide-binding inhibitors, primary screen, biochemical, fluorescence polarization, Cer-tagged CAL PDZ, HTS; 330,000 compounds, 0.02% hits; AID 504414, 2011; purified CAL PDZ, TMR-peptide fluorescence polarization, 1 h; inhibition, % at 20 µM;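 active means highest replicate inhibition of at least 40%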
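Material: tagged CAL PDZ protein CerCALP, purified; buffer or medium: sodium phosphate/NaCl buffer pH 7.4 with TCEP, IgG, Thesit; also added: fluorescent TMR peptide probe; schedule: 1 h incubation at room temperature before polarization reading; technique: fluorescence polarization from S- and P-plane intensities, G-factor corrected; control set: unlabelled peptide and DMSO controls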
LANA DNA inh: inhibitors of KSHV C-LANA binding to DNA, primary screen, biochemical, fluorescence polarization, FAM-LBS DNA, MBP-C-LANA, single point; Kaposi's sarcoma herpesvirus LANA C-terminal domain (residues 932-1162) DNA binding; inhibition, % at 9 µM; 340,000 compounds, 0.078% hits;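 active means highest replicate inhibition at or above 60% at 9 µM, even if other replicates fall short; inactive means all replicates below 60% inhibition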
Keap1 Nrf2 FP: Keap1-Nrf2 protein-protein interaction inhibitors, primary screen, biochemical, fluorescence polarization, single point | Kelch-like ECH-associated protein 1 (Homo sapiens), Q14145 | Keap1 Kelch-Nrf2 peptide fluorescence polarization, 1536-well | inhibition, % at 9.4 µM | 340,000 compounds, 0.15% hits; in the data active means inhibition above about 12%;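 further: human Keap1 Kelch domain with fluorescein labeled Nrf2 9mer peptide probe; higher means more block of Keap1 binding to Nrf2 peptide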
APOBEC3G confirm: APOBEC3G deaminase inhibitor retest, confirmation, biochemical, fluorescence, single-stranded DNA substrate, single concentration | 890 compounds, 72% hits | shares compounds with APOBEC3G inh | recombinant A3G ssDNA deaminase, UDG/FAM-TAMRA fluorescence | inhibition, % at 20 µM;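 active means inhibition reaching a set limit in any replicate at 20 µM, the limit being 80% of the first screen's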
UDG ctr A3G: E. coli UDG inhibitors, confirmation, counter-screen for APOBEC3G inhibitor project, biochemical, single concentration, fluorescence, FAM/TAMRA oligo; UDG counterscreen; inhibition, % at 20 µM; shares compounds with APOBEC3G inh; 710 tested, under 10 active;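 active means compounds giving 40% or more inhibition at 20 µM in any one of the three replicates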;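 further: inhibitors lower the FAM signal released by uracil excision and alkaline cleavage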
Numbers stand for hits. Only some compounds are listed: those with a hit (about 1.7% of all), similar ones and a draw of the others.

What do the screens show for `Cc1nc(-c2ccccc2)sc1-c1n[nH]c(=S)n1C`?
A3A deaminase: inactive; CAL PDZ FP-1: inactive; APOBEC3G inh: 43.2; CAL PDZ FP-2: inactive; LANA DNA inh: inactive; Keap1 Nrf2 FP: inactive; APOBEC3G confirm: 76.1; UDG ctr A3G: inactive

What do the screens show for `NC(=O)c1ccccc1[N+](=O)[O-]`?
A3A deaminase: inactive; CAL PDZ FP-1: inactive; APOBEC3G inh: inactive; CAL PDZ FP-2: inactive; LANA DNA inh: inactive; Keap1 Nrf2 FP: inactive

What do the screens show for `Cc1cccc(C)c1OCC(=O)NNC(=S)NC(=O)C1CC1`?
A3A deaminase: inactive; CAL PDZ FP-1: inactive; APOBEC3G inh: inactive; CAL PDZ FP-2: inactive; LANA DNA inh: inactive; Keap1 Nrf2 FP: inactive

How did O=S(=O)(Nc1ccccc1F)c1cccc(NC(=S)NCCN2CCOCC2)c1 do in these assays?
A3A deaminase: inactive; CAL PDZ FP-1: inactive; APOBEC3G inh: 71.0; CAL PDZ FP-2: inactive; LANA DNA inh: inactive; Keap1 Nrf2 FP: inactive; APOBEC3G confirm: 80.4; UDG ctr A3G: inactive

What do the screens show for `Cc1ccc(NC(=O)C2CCN(c3nc(C)cc(C)n3)CC2)cc1`?
A3A deaminase: inactive; APOBEC3G inh: 48; CAL PDZ FP-2: inactive; LANA DNA inh: inactive; Keap1 Nrf2 FP: inactive; APOBEC3G confirm: inactive; UDG ctr A3G: inactive

Results for O=C(Nc1cccc(S(=O)(=O)Nc2ccccc2F)c1)c1ccc2ccccc2n1 ?
A3A deaminase: inactive; APOBEC3G inh: 55.6; CAL PDZ FP-2: inactive; LANA DNA inh: inactive; Keap1 Nrf2 FP: inactive; APOBEC3G confirm: 60.6; UDG ctr A3G: inactive

How did COc1ccccc1/C=C/C=N/n1c(-c2ccncc2)n[nH]c1=S do in these assays?
A3A deaminase: inactive; CAL PDZ FP-1: inactive; APOBEC3G inh: 46.9; CAL PDZ FP-2: inactive; LANA DNA inh: inactive; Keap1 Nrf2 FP: inactive; APOBEC3G confirm: 79.5; UDG ctr A3G: inactive

How did Clc1ccc(Cl)c(-c2nn3c(COc4ccccc4)nnc3s2)c1 do in these assays?
A3A deaminase: inactive; APOBEC3G inh: 45.9; CAL PDZ FP-2: inactive; LANA DNA inh: inactive; Keap1 Nrf2 FP: inactive; APOBEC3G confirm: 51.0; UDG ctr A3G: inactive

Results for Cc1cc(-c2n[nH]c(=S)n2/N=C/c2ccccc2[N+](=O)[O-])n[nH]1 ?
A3A deaminase: inactive; CAL PDZ FP-1: inactive; APOBEC3G inh: 60.8; CAL PDZ FP-2: inactive; LANA DNA inh: inactive; Keap1 Nrf2 FP: inactive; APOBEC3G confirm: 82.5; UDG ctr A3G: inactive

Results for COC(=O)c1sc(NC(=O)c2cc(-c3ccccc3)nc3ccccc23)c(C#N)c1C ?
A3A deaminase: inactive; CAL PDZ FP-1: inactive; APOBEC3G inh: 63.6; CAL PDZ FP-2: inactive; LANA DNA inh: inactive; Keap1 Nrf2 FP: inactive; APOBEC3G confirm: 57.7; UDG ctr A3G: inactive

Results for CN(CCC1CCOCC1)C(=O)CC1C(=O)NCCN1Cc1ccoc1 (centres undefined) ?
A3A deaminase: inactive; CAL PDZ FP-1: inactive; APOBEC3G inh: inactive; CAL PDZ FP-2: inactive; LANA DNA inh: inactive; Keap1 Nrf2 FP: inactive

How did CC(OC(=O)c1ccc2ncsc2c1)C(=O)N(C)C1CCCCC1 (centres undefined) do in these assays?
A3A deaminase: inactive; CAL PDZ FP-1: inactive; APOBEC3G inh: inactive; CAL PDZ FP-2: inactive; LANA DNA inh: inactive; Keap1 Nrf2 FP: inactive

What do the screens show for `CCc1ccc(NC(=O)CSc2nc(=O)n(CCCN(C)C)c3c2CCC3)cc1`?
A3A deaminase: inactive; CAL PDZ FP-1: inactive; APOBEC3G inh: 65.0; CAL PDZ FP-2: inactive; LANA DNA inh: inactive; Keap1 Nrf2 FP: inactive; APOBEC3G confirm: inactive; UDG ctr A3G: inactive

What do the screens show for `Oc1ccc(/C=N/n2c(COc3ccccc3)n[nH]c2=S)cc1O`?
A3A deaminase: inactive; CAL PDZ FP-1: inactive; APOBEC3G inh: 43.0; CAL PDZ FP-2: inactive; LANA DNA inh: inactive; Keap1 Nrf2 FP: inactive; APOBEC3G confirm: 77.3; UDG ctr A3G: inactive

How did COc1ccccc1/C=C/C=N/n1c(-c2ccccn2)n[nH]c1=S do in these assays?
A3A deaminase: inactive; CAL PDZ FP-1: inactive; APOBEC3G inh: 45.3; CAL PDZ FP-2: inactive; LANA DNA inh: inactive; Keap1 Nrf2 FP: inactive; APOBEC3G confirm: 87.5; UDG ctr A3G: inactive

Results for CC1CN(C(=O)c2c(Br)cnn2C)CC(C)O1 (centres undefined) ?
A3A deaminase: inactive; CAL PDZ FP-1: inactive; APOBEC3G inh: inactive; CAL PDZ FP-2: inactive; LANA DNA inh: inactive; Keap1 Nrf2 FP: inactive

Results for CCNC(=O)c1sc(=S)n(CC)c1N ?
A3A deaminase: inactive; CAL PDZ FP-1: inactive; APOBEC3G inh: inactive; CAL PDZ FP-2: inactive; LANA DNA inh: inactive; Keap1 Nrf2 FP: inactive

Results for COc1cccc(C(=O)NCC(=O)N/N=C/c2c(C)[nH]c3ccccc23)c1 ?
A3A deaminase: inactive; CAL PDZ FP-1: inactive; APOBEC3G inh: 44.0; CAL PDZ FP-2: inactive; LANA DNA inh: inactive; Keap1 Nrf2 FP: inactive; APOBEC3G confirm: inactive

How did Cc1ccc(C(=O)N[C@H](C(=O)OCc2cc(=O)n3c(n2)sc2ccccc23)C(C)C)cc1 do in these assays?
A3A deaminase: inactive; CAL PDZ FP-1: inactive; APOBEC3G inh: inactive; CAL PDZ FP-2: inactive; LANA DNA inh: inactive; Keap1 Nrf2 FP: inactive

Results for CC(Cc1ccccc1)N1CCCC1=O (centres undefined) ?
CAL PDZ FP-1: inactive; CAL PDZ FP-2: inactive; LANA DNA inh: inactive; Keap1 Nrf2 FP: inactive

Results for CCCCC(=O)NC(c1ccccc1)c1ccc2cccnc2c1O (centres undefined) ?
A3A deaminase: inactive; APOBEC3G inh: inactive; CAL PDZ FP-2: inactive; Keap1 Nrf2 FP: inactive

What do the screens show for `CC(=O)N1CCN(C(=O)COC(=O)COc2c(C)cc(C)cc2C)CC1`?
A3A deaminase: inactive; CAL PDZ FP-1: inactive; APOBEC3G inh: inactive; CAL PDZ FP-2: inactive; LANA DNA inh: inactive; Keap1 Nrf2 FP: inactive

From PubChem
